Test results taken from publication PMC10072318 (Bioorganic & medicinal chemistry letters, 2023).
Entries after “also recorded” stand apart in the source; their conditions may differ.

Test system: S. mansoni adults
Assay: not given
Conditions: cited from earlier work

Structure (SMILES) | Killing of S. mansoni adults in vitro
O=C(Nc1ccc(C(F)(F)F)c(C(F)(F)F)c1)c1cc(Cl)ccc1O [compound 1] | kill S. mansoni adults

Test system: adult S. mansoni
Assay: Adult S. mansoni severity score assay
Format: cell-based, Schistosoma mansoni
Conditions: not given
Outline: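 Adult worms were exposed to the test compound at 5 μM. Responses were scored visually at 1, 5, 24 and 48 h using a constrained nomenclature of descriptors for the worm's responses to chemical insult. Each descriptor carries a value, and these values are summed into a severity score ranging from 0 (no activity) to 4 (maximum activity).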

Structure (SMILES) | Time by which adult worm integrity was severely compromised [h]
O=C(Nc1ccc(Cl)c(Cl)c1)c1ccc(C(F)(F)F)cc1 [compound 9] | ≤ 1
O=C(Nc1cccc(C(F)(F)F)c1)c1ccc(C(F)(F)F)cc1 [compound 11] | ≤ 1

Same assay, conditions: 5 μM, SAR discussion

Structure (SMILES) | Antischistosomal activity in words
O=C(Nc1ccccc1)c1ccc(F)cc1 [compound 23] | inactive
O=C(Nc1ccc(Cl)nn1)c1cccc(F)c1 [compound 31, N-(6-chloropyridazin-3-yl)-3-fluorobenzamide] | inactive
Cc1ccc(NC(=O)c2ccc(C(F)(F)F)cc2)cc1C [compound 7] | retains substantial potency
O=C(Nc1cccc(C(F)(F)F)c1)c1ccccc1 [compound 15] | abolished activity
COc1ccc(NC(=O)c2ccc(C(F)(F)F)cc2)cc1OC [compound 8] | inactive; also recorded: eliminated activity
N#Cc1ccc(C(=O)Nc2cccc(C(F)(F)F)c2)cc1 [compound 18] | abolished activity
O=C(Nc1cccc(C(F)(F)F)c1)c1ccc(F)cc1 [compound 16] | activity was essentially abolished
O=C(Nc1ccc(F)c(F)c1)c1ccc(F)cc1 [compound 13] | activity was essentially compromised
O=C(Nc1ccccc1)c1ccc(C(F)(F)F)cc1 [compound 6] | inactive
Cc1ccc(NC(=O)c2ccccc2)cc1C [compound 14] | abolished activity
O=C(Nc1ccc(Cl)c(Cl)c1)c1ccccc1 [compound 25] | some activity was retained

Test system: S. mansoni schistosomula (post-infective larvae)
Assay: not given
Conditions: cited from earlier work

Structure (SMILES) | Killing of S. mansoni schistosomula in vitro
O=C(Nc1ccc(C(F)(F)F)c(C(F)(F)F)c1)c1cc(Cl)ccc1O [compound 1] | kill S. mansoni adults[6] and schistosomula
